Records with an inconclusive call do not appear.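 How the source made its calls, unless noted: active means inhibition over a set limit, the all-compound mean plus 3 SD, in both replicate runs; inconclusive means over that limit in just one replicate run; inactive means at or under that limit in both runs.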
Key:
[1] = OD615 S. cerevisiae growth inhibition, permissive medium, pilot counter-assay, permissive growth control for S. cerevisiae lifespan shortening project (AID 705;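 active means growth inhibition above 25% in both replicates, a cutoff set 3 SD above the mean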); conditions: OD615, 24 h, at 10 µM, hits give high values
How it was run: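 assay system = Saccharomyces cerevisiae strain carrying genetically modified DeaD replicative-lifespan system | technique = absorbance (optical density) at 615 nm | buffer or medium = permissive raffinose/galactose medium | timing = cells pre-grown 4 h, then 24 h compound exposure, 30 °C humidified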

[2] = Restrictive medium S. cerevisiae growth inhibition, OD615, pilot screen of yeast lifespan reduction project, restrictive growth control (AID 706;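 active means growth inhibition above a set limit, 3 SD over mean compound inhibition, in both replicates, cut at about 43% in these data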;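 further: modified DeaD lifespan yeast strain shifted to restrictive glucose medium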); conditions: OD615, 48 h, at 10 µM, hits give high values
How it was run: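 System: modified S. cerevisiae. Buffer or medium: CSMM-D glucose medium. Incubation: 4 h pre-growth plus 48 h compound exposure, 30 °C. Detection: absorbance (optical density) measured at 615 nm.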

[3] = viability gain of MRP-1-high H69AR cells under doxorubicin, pilot screen, MRP-1 activator project, CellTiter-Glo, duplicate (AID 807;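 active means viability increase at or above a cutoff of the median across tested compounds plus 3 SD, cut at about 8.5% in these data, passing the limit was not always enough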;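 further: compound pretreatment 18-22 h then 72 h combined with doxorubicin; 0% = doxorubicin alone and 100% = vehicle without doxorubicin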); conditions: H69AR viability with doxorubicin, CellTiter-Glo luminescence; at 10 µM; hits give high values
[4] = growth suppression of beta-catenin knockout HCT116, pilot screen, human colon tumor cells (AID 823;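 active means cell viability at or below a set limit in both duplicate runs, the limit being the all-compound median minus 4 SD, cut at about 23% in these data, passing the limit was not always enough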;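 further: 0% = wells killed by 20 µM Hyamine and 100% = untreated DMSO cell wells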); conditions: CellTiter-Glo, 60 h, at 10 µM, hits give low values
[5] = growth suppression of PTEN-deleted HCT116, pilot screen, cell-based, HCT116 clonal line, CellTiter-Glo (AID 824;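 active means viability at or below 27.92% in each of two runs, the all-compound median minus 4 SD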;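 further: 0% = 20 µM Hyamine control and 100% = vehicle cell control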); conditions: 60 h, at 10 µM, hits give low values
[6] = inhibitors of the yeast RAM network, pilot screen, dse1pr::URA3 reporter, 5-FOA selection (AID 869);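 further: 0% = DMSO wells with no growth and 100% = 10 µM 1-NA-PP1 with full growth; RAM network block rescues cells from 5-FOA so hits raise OD615 growth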; conditions: S. cerevisiae dse1pr::URA3 5-FOA growth, OD615, 2 d; at 10 µM; hits give high values; strain carries analog-sensitive mutant Cbk1 kinase
[7] = RAM signaling pathway blockade in yeast – S. cerevisiae, Pdr1DBD-CYC8 efflux-inhibited sensitized strain, primary screen (AID 1298;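 active means RAM network inhibition above 8.4% in each of two replicates, 3 SD over the compound average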;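 further: 0% = DMSO untreated cells without growth and 100% = 10 µM 1-NA-PP1 full growth; higher means more yeast growth rescued from 5-FOA killing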); conditions: S. cerevisiae cbk1-as DSE1-URA3 strain, 5-FOA growth OD615, 2 d; at 50 µM; hits give high values

CCOc1ccc(OCC)c(NC(=O)C2CCCN2S(=O)(=O)c2cccc3cccnc23)c1 (stereo not drawn)
inactive: growth inhibition [1] -0.54% | growth inhibition [2] 8.82% | viability increase [3] -3.84% | viability [4] 69.8% | viability [5] 65.7% | inhibition [6] -0.48% | RAM network inhibition [7] 5.36%

Cn1c(=O)c2c(nc(CN3CCCCC3)n2Cc2c(F)cccc2Cl)n(C)c1=O
inactive: growth inhibition [1] -2.88% | growth inhibition [2] -10.9% | viability increase [3] -2.22% | viability [4] 102% | viability [5] 93.2% | inhibition [6] 3.12% | RAM network inhibition [7] 4.38%

CCOc1ccc(C(=O)NCc2ccncc2)cc1OCC
inactive: growth inhibition [1] 8.96% | growth inhibition [2] 7.73% | viability increase [3] -0.92% | viability [4] 92.9% | viability [5] 90% | inhibition [6] 2.33% | RAM network inhibition [7] 0.83%

CCCCCn1c(CCCNC(=O)CC)nc2ccccc21
inactive: growth inhibition [1] -8.6% | growth inhibition [2] -0.63% | viability increase [3] -2.94% | viability [4] 89% | viability [5] 97.6% | inhibition [6] 0.405% | RAM network inhibition [7] 2.13%

CCN(C(=O)c1sc(N)c(C#N)c1C)C1CCCCC1
inactive: growth inhibition [1] -1.28% | growth inhibition [2] -0.585% | viability increase [3] 0.43% | viability [4] 92.1% | viability [5] 91.6% | inhibition [6] 1.5% | RAM network inhibition [7] 0.01%

CC1c2[nH]c3ccccc3c2CCN1S(C)(=O)=O (stereo not drawn)
inactive: growth inhibition [1] 2.66% | growth inhibition [2] 14.2% | viability increase [3] -0.49% | viability [4] 98.4% | viability [5] 90.8% | inhibition [6] 0.31% | RAM network inhibition [7] 0.57%

O=C(c1cnccn1)N(c1ccccc1)C1(C(=O)NC2CCCCC2)CCCCC1
inactive: growth inhibition [1] -6.44% | growth inhibition [2] -1.08% | viability increase [3] -0.6% | viability [4] 96.9% | viability [5] 90.7% | inhibition [6] 1.06% | RAM network inhibition [7] 1.62%

O=C1Nc2ccccc2C(O)(C(=O)NCc2ccc3c(c2)OCO3)N1c1ccccc1 (stereo not drawn)
inactive: growth inhibition [1] -2.08% | growth inhibition [2] -15.5% | viability increase [3] -3.17% | viability [4] 91.7% | viability [5] 92.5% | inhibition [6] 0.54% | RAM network inhibition [7] 0.05%

CCCCn1c(=O)n(CC(=O)Nc2ccc(C)c(Cl)c2)c(=O)c2c1ncn2Cc1ccco1
inactive: growth inhibition [1] -2.46% | growth inhibition [2] -24.8% | viability increase [3] 0.99% | viability [4] 72.2% | viability [5] 72.3% | inhibition [6] 2.23% | RAM network inhibition [7] 1.61%

CCOCCCNC(=O)C(NC(=O)CNC(C)=O)c1ccc(Cl)cc1 (stereo not drawn)
inactive: growth inhibition [1] -10.1% | growth inhibition [2] -12.2% | viability increase [3] -0.33% | viability [4] 102% | viability [5] 101% | inhibition [6] 2.1% | RAM network inhibition [7] 2.91%

Cc1cc(OCC(=O)N(C)C)c2c(-c3ccccc3)cc(=O)oc2c1
inactive: growth inhibition [1] -3.89% | growth inhibition [2] 2.71% | viability increase [3] -3.03% | viability [4] 97.4% | viability [5] 94.7% | inhibition [6] 0.915% | RAM network inhibition [7] 5.21%

CCCCn1c(CNC(=O)c2cccs2)nc2ccccc21
inactive: growth inhibition [1] -5.02% | growth inhibition [2] -5.51% | viability increase [3] -3.7% | viability [4] 101% | viability [5] 94.5% | inhibition [6] -0.215% | RAM network inhibition [7] -1.56%

CC1(C)CC(=O)C2=C(C1)Nc1ccccc1NC2c1nc2ccccc2[nH]1 (stereo not drawn)
inactive: growth inhibition [1] -10.1% | growth inhibition [2] 1.04% | viability increase [3] -3.97% | viability [4] 100% | viability [5] 95.7% | inhibition [6] 1.65% | RAM network inhibition [7] 1.45%

CCOC(=O)C1=C(C)Nc2nc(C)nn2C1c1ccc(C)cc1 (stereo not drawn)
inactive: growth inhibition [1] -0.5% | growth inhibition [2] 7.16% | viability increase [3] -1.84% | viability [4] 100% | viability [5] 97.8% | inhibition [6] 1.9% | RAM network inhibition [7] -0.2%

CCN1CCN(Cc2nc3c(c(=O)n(C)c(=O)n3C)n2Cc2ccccc2Cl)CC1
inactive: growth inhibition [1] -8.38% | growth inhibition [2] -13.4% | viability increase [3] -3.38% | viability [4] 91.7% | viability [5] 91.6% | inhibition [6] 1.17% | RAM network inhibition [7] 0.71%

C=CCNc1nc2c(c(=O)n(C)c(=O)n2C)n1CC(=C)C
inactive: growth inhibition [1] -1.17% | growth inhibition [2] 2.97% | viability increase [3] -0.38% | viability [4] 91.2% | viability [5] 91.8% | inhibition [6] -0.15% | RAM network inhibition [7] 1.58%

Cc1nnc(SCCC(C)C)[nH]c1=O
inactive: growth inhibition [1] -1.1% | growth inhibition [2] 0.225% | viability increase [3] -2.93% | viability [4] 101% | viability [5] 99.7% | inhibition [6] 0.745% | RAM network inhibition [7] 3.25%

Cc1cccc(NCc2nc(-c3ccccc3)no2)c1
inactive: growth inhibition [1] -2.16% | growth inhibition [2] 9.07% | viability increase [3] 2.88% | viability [4] 107% | viability [5] 106% | inhibition [6] 2.41% | RAM network inhibition [7] 3.44%

O=C(O)c1ccccc1C(=O)NCc1ccccc1
inactive: growth inhibition [1] -7.18% | growth inhibition [2] -15.6% | viability increase [3] 1.13% | viability [4] 99.3% | viability [5] 100% | inhibition [6] 0.27% | RAM network inhibition [7] 1.13%

O=C1c2ccccc2C(Nc2ccc(S(=O)(=O)N3CCCCC3)cc2)N1c1ccccn1 (stereo not drawn)
inactive: growth inhibition [1] -3.39% | growth inhibition [2] -7.4% | viability increase [3] -4.22% | viability [4] 67.8% | viability [5] 65.4% | inhibition [6] 2.17% | RAM network inhibition [7] 3.68%

COc1cccc(N2CCN(C(=O)C3CCCN(S(=O)(=O)c4cnc[nH]4)C3)CC2)c1 (stereo not drawn)
inactive: growth inhibition [1] 11.1% | growth inhibition [2] 8.66% | viability increase [3] 0.99% | viability [4] 97% | viability [5] 93% | inhibition [6] -0.27% | RAM network inhibition [7] -0.88%

COC(=O)c1nnn(Cc2ccccc2)c1N
inactive: growth inhibition [1] -6.96% | growth inhibition [2] -7.86% | viability increase [3] -1.68% | viability [4] 103% | viability [5] 98.8% | inhibition [6] 0.585% | RAM network inhibition [7] 0.17%

COc1ccc(CN2CCN(C(=O)c3ccco3)CC2)cc1OCc1ccccc1
inactive: growth inhibition [1] -9.2% | growth inhibition [2] -18.8% | viability increase [3] -2.34% | viability [4] 88% | viability [5] 83.3% | inhibition [6] 0.95% | RAM network inhibition [7] 2.98%

Cn1c(NC(=O)C(C)(C)Oc2ccc(Cl)cc2)cc(=O)n(C)c1=O
inactive: growth inhibition [1] -1.72% | growth inhibition [2] -8.67% | viability increase [3] -0.77% | viability [4] 94.7% | viability [5] 91.3% | inhibition [6] 2.34% | RAM network inhibition [7] -2.22%

Source: PubChem BioAssay
